ChEMBL document CHEMBL3621107, “Ring fusion strategy for synthesis and lead optimization of sulfur-substituted anthra[1,2-c][1,2,5]thiadiazole-6,11-dione derivatives as promising scaffold of antitumor agents” (Eur J Med Chem, 2015)

Columns and labels:
M14 = assay: Cytotoxicity against human M14 cells assessed as cell growth at 10 uM after 48 hrs by SRB assay relative to control; type: functional; details: M14, 48 h, read-out: Activity
Summary of the method: (§1)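 First-stage NCI-60 screen by the NCI Developmental Therapeutics Program. Each compound was tested once at a single concentration of 10 μM against the 60-cell-line panel. Growth percentage was reported for each cell line.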

SNB-19 = assay: Cytotoxicity against human SNB19 cells assessed as cell growth at 10 uM after 48 hrs by SRB assay relative to control; type: functional; details: SNB-19, 48 h, read-out: Activity
Summary of the method: (§2)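 NCI-60 one-dose screen run by NCI DTP: each cell line exposed to a single 10 µM dose, and percentage growth recorded against untreated growth.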

TK-10 = assay: Cytotoxicity against human TK10 cells assessed as cell growth at 10 uM after 48 hrs by SRB assay relative to control; type: functional; details: TK-10, 48 h, read-out: Activity; summary of the method: as §2
DU-145 = assay: Cytotoxicity against human DU145 cells after 72 hrs by MTT assay; type: functional, cell-based; details: DU-145, 72 h
Summary of the method: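 DU-145 cells grown in RPMI-1640 with 5% heat-inactivated fetal calf serum at 37 °C, 5% CO2. About 2×10^3 cells per well were seeded and incubated for 24 h. Compounds were dissolved in DMSO freshly and diluted into medium (vehicle 0.1% DMSO), then cells were exposed for 72 h. MTT was added for 3 h at 37 °C and absorbance read at 570 nm.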

HT-29 = assay: Cytotoxicity against human HT-29 cells assessed as cell growth at 10 uM after 48 hrs by SRB assay relative to control; type: functional; details: HT-29, 48 h, read-out: Activity; summary of the method: as §1
BT-549 = assay: Cytotoxicity against human BT549 cells assessed as cell growth at 10 uM after 48 hrs by SRB assay relative to control; type: functional; details: BT-549, 48 h, read-out: Activity; summary of the method: as §1
Malme-3M = assay: Cytotoxicity against human MALME-3M cells assessed as cell growth at 10 uM after 48 hrs by SRB assay relative to control; type: functional; details: read-out: Activity; summary of the method: as §1
HCC 2998 = assay: Cytotoxicity against human HCC2998 cells assessed as cell growth at 10 uM after 48 hrs by SRB assay relative to control; type: functional; details: HCC 2998, 48 h, read-out: Activity; summary of the method: as §1
[1] = Cytotoxicity against human EKVX cells assessed as cell growth at 10 uM after 48 hrs by SRB assay relative to control; type: functional; details: read-out: Activity; summary of the method: as §1
A498 = assay: Cytotoxicity against human A498 cells assessed as cell growth at 10 uM after 48 hrs by SRB assay relative to control; type: functional; details: A498, 48 h, read-out: Activity; summary of the method: as §1
T47D = assay: Cytotoxicity against human T47D cells assessed as cell growth at 10 uM after 48 hrs by SRB assay relative to control; type: functional; details: read-out: Activity; summary of the method: as §2
NCI-H23 = assay: Cytotoxicity against human NCI-H23 cells assessed as cell growth at 10 uM after 48 hrs by SRB assay relative to control; type: functional; details: NCI-H23, 48 h, read-out: Activity
Summary of the method: (§3)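 First-stage NCI DTP one-dose screen against the 60 human tumour cell line panel. Compounds were tested at a single 10 μM level, and results are given as growth percentage.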

SNB-75 = assay: Cytotoxicity against human SNB75 cells assessed as cell growth at 10 uM after 48 hrs by SRB assay relative to control; type: functional; details: SNB-75, 48 h, read-out: Activity; summary of the method: as §2
U-251 = assay: Cytotoxicity against human U251 cells assessed as cell growth at 10 uM after 48 hrs by SRB assay relative to control; type: functional; details: U-251, 48 h, read-out: Activity; summary of the method: as §2
786-0 = assay: Cytotoxicity against human 786-0 cells assessed as cell growth at 10 uM after 48 hrs by SRB assay relative to control; type: functional; details: 786-0, 48 h, read-out: Activity; summary of the method: as §1
OVCAR-5 = assay: Cytotoxicity against human OVCAR5 cells assessed as cell growth at 10 uM after 48 hrs by SRB assay relative to control; type: functional; details: OVCAR-5, 48 h, read-out: Activity; summary of the method: as §3
SR = assay: Cytotoxicity against human SR cells assessed as cell growth at 10 uM after 48 hrs by SRB assay relative to control; type: functional; details: read-out: Activity; summary of the method: as §2
LOX IMVI = assay: Cytotoxicity against human LOXIMVI cells assessed as cell growth at 10 uM after 48 hrs by SRB assay relative to control; type: functional; details: read-out: Activity; summary of the method: as §1
SF-295 = assay: Cytotoxicity against human SF295 cells assessed as cell growth at 10 uM after 48 hrs by SRB assay relative to control; type: functional; details: SF-295, 48 h, read-out: Activity; summary of the method: as §3
OVCAR-3 = assay: Cytotoxicity against human OVCAR3 cells assessed as cell growth at 10 uM after 48 hrs by SRB assay relative to control; type: functional; details: OVCAR-3, 48 h, read-out: Activity; summary of the method: as §3
SN12C = assay: Cytotoxicity against human SN12C cells assessed as cell growth at 10 uM after 48 hrs by SRB assay relative to control; type: functional; details: read-out: Activity; summary of the method: as §3
PC-3 [2] = assay: Cytotoxicity against human PC3 cells after 48 hrs by SRB assay; type: functional, cell-based; details: PC-3, 48 h
Summary of the method: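 Second-stage NCI-60 panel run by the NCI Developmental Therapeutics Program, covering nine tumour subpanels. Five concentrations were tested: 0.01, 0.1, 1, 10 and 100 μM. Percentage growth at each level was plotted against log10 drug concentration. GI50, TGI and LC50 were read from these dose-response curves. Subpanel MID values were divided into the full-panel MID to give selectivity ratios.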

MDA-MB-435 = assay: Cytotoxicity against human MDA-MB-435 cells assessed as cell growth at 10 uM after 48 hrs by SRB assay relative to control; type: functional; details: MDA-MB-435, 48 h, read-out: Activity; summary of the method: as §3
MOLT-4 = assay: Cytotoxicity against human MOLT4 cells assessed as cell growth at 10 uM after 48 hrs by SRB assay relative to control; type: functional; details: MOLT-4, 48 h, read-out: Activity; summary of the method: as §3
HL-60(TB) = assay: Cytotoxicity against human HL-60(TB) cells assessed as cell growth at 10 uM after 48 hrs by SRB assay relative to control; type: functional; details: HL-60, 48 h, read-out: Activity
Summary of the method: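 NCI Developmental Therapeutics Program 60-cell-line screen, first stage: a single dose of 10 μM against the panel, reported as percentage growth.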

MDA-MB-468 = assay: Cytotoxicity against human MDA-MB-468 cells assessed as cell growth at 10 uM after 48 hrs by SRB assay relative to control; type: functional; details: MDA-MB-468, 48 h, read-out: Activity; summary of the method: as §3
PC-3 [3] = assay: Cytotoxicity against human PC3 cells assessed as cell growth at 10 uM after 48 hrs by SRB assay relative to control; type: functional; details: PC-3, 48 h, read-out: Activity; summary of the method: as §3
UACC-62 = assay: Cytotoxicity against human UACC62 cells assessed as cell growth at 10 uM after 48 hrs by SRB assay relative to control; type: functional; details: UACC-62, 48 h, read-out: Activity; summary of the method: as §2
K562 = assay: Cytotoxicity against human K562 cells assessed as cell growth at 10 uM after 48 hrs by SRB assay relative to control; type: functional; details: K562, 48 h, read-out: Activity; summary of the method: as §1
SK-OV-3 = assay: Cytotoxicity against human SKOV3 cells assessed as cell growth at 10 uM after 48 hrs by SRB assay relative to control; type: functional; details: SK-OV-3, 48 h, read-out: Activity; summary of the method: as §3

| SMILES | growth at 10 µM (M14) | growth at 10 µM (SNB-19) | growth at 10 µM (TK-10) | IC50 (DU-145) | growth at 10 µM (HT-29) | growth at 10 µM (BT-549) | growth at 10 µM (Malme-3M) | growth at 10 µM (HCC 2998) | growth at 10 µM [1] | growth at 10 µM (A498) | growth at 10 µM (T47D) | growth at 10 µM (NCI-H23) | growth at 10 µM (SNB-75) | growth at 10 µM (U-251) | growth at 10 µM (786-0) | growth at 10 µM (OVCAR-5) | growth at 10 µM (SR) | growth at 10 µM (LOX IMVI) | growth at 10 µM (SF-295) | growth at 10 µM (OVCAR-3) | also measured |
| --- | --- | --- | --- | --- | --- | --- | --- | --- | --- | --- | --- | --- | --- | --- | --- | --- | --- | --- | --- | --- | --- |
| O=C1c2ccccc2C(=O)c2c1cc(Sc1ccc(F)cc1F)c1nsnc21 | 53.8% | 87.3% | 112% | 9.12 µM | 102% | 66.4% | 39.5% | 107% | 98.1% | 50.8% | -28.6% | 9.53% | 42.9% | 34.5% | 3.74% | 110% | 0.2% | -42% | 68.8% | -52.3% | growth at 10 µM (SN12C): 9.12%; IC50 (PC-3 [2]): 14.8 µM; growth at 10 µM (MDA-MB-435): -85.3%; growth at 10 µM (MOLT-4): -41.6%; growth at 10 µM (HL-60(TB)): -37.7%; growth at 10 µM (MDA-MB-468): -87%; growth at 10 µM (PC-3 [3]): -9.72%; growth at 10 µM (UACC-62): 53.3%; growth at 10 µM (K562): -21.1%; growth at 10 µM (SK-OV-3): 92.6% |
| Cc1cc(C)cc(Sc2cc3c(c4nsnc24)C(=O)c2ccccc2C3=O)c1 | 100% | 107% | 132% | > 15 µM | 105% | 95.1% | 102% | 109% | 100% | 93.6% | 81.1% | 90.4% | 80.6% | 108% | 98.2% | 107% | 78.4% | 90.2% | 91.1% | 118% | growth at 10 µM (SN12C): 105%; IC50 (PC-3 [2]): > 15 µM; growth at 10 µM (MDA-MB-435): 105%; growth at 10 µM (MOLT-4): 71.4%; growth at 10 µM (HL-60(TB)): 73.7%; growth at 10 µM (MDA-MB-468): 116%; growth at 10 µM (PC-3 [3]): 81.3%; growth at 10 µM (UACC-62): 103%; growth at 10 µM (K562): 75.6%; growth at 10 µM (SK-OV-3): 97.5% |
| O=C1c2ccccc2C(=O)c2c1cc(Sc1cc(Cl)ccc1Cl)c1nsnc21 | 99% | 84.4% | 112% | > 15 µM | 106% | 79.7% | 94.3% | 109% | 109% | 87.7% | 63.4% | 74.6% | 47% | 63.6% | 67.5% | 109% | 41.1% | 73% | 78.9% | 99.4% | growth at 10 µM (SN12C): 96.7%; IC50 (PC-3 [2]): > 15 µM; growth at 10 µM (MDA-MB-435): 106%; growth at 10 µM (MOLT-4): 1.27%; growth at 10 µM (HL-60(TB)): 72.7%; growth at 10 µM (MDA-MB-468): 90.7%; growth at 10 µM (PC-3 [3]): 80.6%; growth at 10 µM (UACC-62): 94.1%; growth at 10 µM (K562): 47.8%; growth at 10 µM (SK-OV-3): 84.1% |
| O=C1c2ccccc2C(=O)c2c1cc(Sc1ccccc1Br)c1nsnc21 | 59.5% | 71.4% | 76.5% | 9.58 µM | 96.5% | 52.2% | 35.3% | 78.4% | 77.7% | 24.2% | -33% | 18% | 47.2% | 11.5% | -6.19% | 121% | 2.94% | -15.3% | 100% | -65.8% | growth at 10 µM (SN12C): 22.6%; IC50 (PC-3 [2]): 5.76 µM; growth at 10 µM (MDA-MB-435): -73%; growth at 10 µM (MOLT-4): 29.7%; growth at 10 µM (HL-60(TB)): -44%; growth at 10 µM (MDA-MB-468): -79.9%; growth at 10 µM (PC-3 [3]): 4.23%; growth at 10 µM (UACC-62): 39.6%; growth at 10 µM (K562): 29.7%; growth at 10 µM (SK-OV-3): 66.7% |
| Cc1ccccc1Sc1cc2c(c3nsnc13)C(=O)c1ccccc1C2=O | 94.2% | 104% | 123% | > 15 µM | 104% | 95.3% | 96.8% | 124% | 105% | 85.5% | 51.9% | 53.2% | 76.3% | 62.4% | 100% | 126% | 23% | 30% | 105% | 5.3% | growth at 10 µM (SN12C): 86%; IC50 (PC-3 [2]): > 15 µM; growth at 10 µM (MDA-MB-435): 80.6%; growth at 10 µM (MOLT-4): 67.3%; growth at 10 µM (HL-60(TB)): 79.5%; growth at 10 µM (MDA-MB-468): 53.7%; growth at 10 µM (PC-3 [3]): 73.3%; growth at 10 µM (UACC-62): 90.7%; growth at 10 µM (K562): 32.3%; growth at 10 µM (SK-OV-3): 93.8% |
